Calls of active or inactive are those of the source. The calls are words filed in the database; no cut-off is given here.
Tests used:
[1] = system: A549; test: Inhibition of PI3K in human A549 cells assessed as inhibition of AKT phosphorylation at 1 to 25 uM incubated for 1 hr by Western blotting; format: cell-based
Method in brief: (§1)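 Cells seeded 24 h before treatment, then exposed to compounds for 1 h; DMSO vehicle control. Lysis in NP-40 buffer (1% NP40, 150 mM NaCl, 25 mM Tris pH 8.0) with protease and phosphatase inhibitors. Protein measured by Lowry. Equal protein run on 4-12% Bis-Tris gels and blotted. Probes: pERK1/2 (Thr202/Tyr204), pAKT (S473), total ERK/AKT, β-actin; ECL detection.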

[2] = molecular target: T1, Dual specificity mitogen-activated protein kinase kinase 1 (Homo sapiens, UniProt Q02750); test: Inhibition of MEK1 in human A549 cells assessed as inhibition of ERK1/2 phosphorylation at 1 to 25 uM incubated for 1 hr by Western blotting; format: cell-based; method in brief: as §1
T1 sequence (Q02750 whole entry): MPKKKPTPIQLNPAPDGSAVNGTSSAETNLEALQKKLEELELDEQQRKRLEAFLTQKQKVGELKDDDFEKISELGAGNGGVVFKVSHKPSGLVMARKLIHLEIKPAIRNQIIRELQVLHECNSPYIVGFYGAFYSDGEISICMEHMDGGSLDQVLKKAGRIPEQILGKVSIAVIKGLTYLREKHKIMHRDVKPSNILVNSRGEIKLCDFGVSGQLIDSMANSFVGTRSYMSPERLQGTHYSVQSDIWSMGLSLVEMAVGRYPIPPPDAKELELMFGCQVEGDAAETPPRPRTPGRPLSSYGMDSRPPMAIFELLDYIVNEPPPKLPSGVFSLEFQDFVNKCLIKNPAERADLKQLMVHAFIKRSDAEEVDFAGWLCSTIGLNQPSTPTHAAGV

[3] = molecular target: T1, Dual specificity mitogen-activated protein kinase kinase 1; test: Inhibition of MEK1 in human D54 cells assessed as inhibition of ERK1/2 phosphorylation at 1 to 25 uM incubated for 1 hr by Western blotting; format: cell-based; method in brief: as §1
[4] = system: D54; test: Inhibition of PI3K in human D54 cells assessed as inhibition of AKT phosphorylation at 1 to 25 uM incubated for 1 hr by Western blotting; format: cell-based; method in brief: as §1
[5] = system: A549; test: Cytotoxic activity against human A549 cells assessed as reduction in cell viability incubated for 48 hrs by alamar blue assay; format: functional, cell-based
Method in brief: (§2)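 Cells grown in RPMI with 10% heat-inactivated FBS and 1% penicillin/streptomycin/glutamine at 37 °C, 5% CO2. Compounds made as 10 mM DMSO stocks, serially diluted in RPMI. Controls received media with 1% DMSO. Viability read by AlamarBlue fluorescence 48 h after dosing. Combination treatments used co-administered single agents.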

[6] = system: D54; test: Cytotoxic activity against human D54 cells assessed as reduction in cell viability incubated for 48 hrs by alamar blue assay; format: functional, cell-based; method in brief: as §2
[7] = molecular target: T1, Dual specificity mitogen-activated protein kinase kinase 1; test: Inhibition of purified MEK1 (unknown origin) assessed as reduction in phosphorylation of inactive Erk2 incubated for 30 mins by Kinase-Glo luminescent kinase assay
[8] = Inhibition of PI3K (unknown origin) assessed as reduction in lipid kinase activity by fluorescence-based Adapta TR-FRET assay; set-up: species or system Homo sapiens
[9] = system: Mus musculus; test: In-vivo inhibition of MEK1 in human D54 cells xenografted nude Foxn1nu mouse assessed as reduction in tumor ERK1/2 phosphorylation at 375 mg/kg, po dosed 2 hrs before mouse sacrifice by Western blot method; format: functional
Method in brief: (§3)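 Five-week-old athymic nude Foxn1nu mice given s.c. flank injections of 1×10^6 cells in 50% RPMI/50% Matrigel (n=2 per tumor type). At about 150 mm³ tumor volume, mice were fasted 4 h, then dosed by oral gavage with 375 mg/kg in DMSO:HPBCD (3:2) or vehicle. Sacrifice at 2 h. Excised tumors analysed by western blot for pERK1/2 and pAKT.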

[10] = system: Mus musculus; test: In-vivo inhibition of PI3K in human D54 cells xenografted nude Foxn1nu mouse assessed as reduction in tumor AKT phosphorylation at 375 mg/kg, po dosed 2 hrs before mouse sacrifice by Western blot method; format: functional; method in brief: as §3
[11] = system: Mus musculus; test: In-vivo inhibition of MEK1 in human A549 cells xenografted nude Foxn1nu mouse assessed as reduction in tumor ERK1/2 phosphorylation dosed through oral gavage 2 hrs before mouse sacrifice by Western blot method; format: functional, organism-based; method in brief: as §3
[12] = system: Mus musculus; test: In-vivo inhibition of MEK1 in human D54 cells xenografted nude Foxn1nu mouse assessed as reduction in tumor ERK1/2 phosphorylation dosed through oral gavage 2 hrs before mouse sacrifice by Western blot method; format: functional, organism-based; method in brief: as §3
[13] = system: Mus musculus; test: In-vivo inhibition of PI3K in human A549 cells xenografted nude Foxn1nu mouse assessed as reduction in tumor AKT phosphorylation dosed through oral gavage 2 hrs before mouse sacrifice by Western blot method; format: functional, organism-based; method in brief: as §3
[14] = system: Mus musculus; test: In-vivo inhibition of PI3K in human D54 cells xenografted nude Foxn1nu mouse assessed as reduction in tumor AKT phosphorylation dosed through oral gavage 2 hrs before mouse sacrifice by Western blot method; format: functional, organism-based; method in brief: as §3
[15] = molecular target: Dual specificity mitogen-activated protein kinase kinase 1 (Mus musculus, UniProt P31938); test: Inhibition of MEK1 in mouse C26 cells assessed as inhibition of ERK1/2 phosphorylation incubated for 1 hr by Western blotting; format: cell-based
Chain of Dual specificity mitogen-activated protein kinase kinase 1 (Mus musculus, UniProt P31938) (P31938 whole entry): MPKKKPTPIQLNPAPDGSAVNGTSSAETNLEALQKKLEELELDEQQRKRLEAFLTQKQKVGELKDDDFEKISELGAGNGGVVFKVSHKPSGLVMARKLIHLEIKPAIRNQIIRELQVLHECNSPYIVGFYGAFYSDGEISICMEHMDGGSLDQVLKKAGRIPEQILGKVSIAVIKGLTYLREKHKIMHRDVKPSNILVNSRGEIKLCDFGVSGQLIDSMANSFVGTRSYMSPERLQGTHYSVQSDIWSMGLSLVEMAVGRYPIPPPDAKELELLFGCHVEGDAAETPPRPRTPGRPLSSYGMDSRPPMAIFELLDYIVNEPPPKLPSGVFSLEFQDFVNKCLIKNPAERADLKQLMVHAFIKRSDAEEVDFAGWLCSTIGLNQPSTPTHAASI

[16] = system: D54; test: Cytotoxic activity against human D54 cells assessed as reduction in cell viability incubated for 48 hrs in presence of ZSTK474 by alamar blue assay; format: functional, cell-based; method in brief: as §2
[17] = system: D54; test: Cytotoxic activity against human D54 cells assessed as reduction in cell viability incubated for 48 hrs in presence of PD0325901 by alamar blue assay; format: functional, cell-based; method in brief: as §2

inhibition [2] | inhibition [3] | SMILES | inhibition [1] | inhibition [4] | inhibition [5] | inhibition [6] | also measured
Active | Active | O=C(CNCCONC(=O)c1ccc(F)c(F)c1Nc1ccc(I)cc1F)NCCCCCC(=O)N1CCN(c2nc(N3CCOCC3)nc(-n3c(C(F)F)nc4ccccc43)n2)CC1 | Active | Active | Dose-dependent effect | Dose-dependent effect | 
Active | Active | O=C(NOCCNCCCCCC(=O)N1CCN(c2nc(N3CCOCC3)nc(-n3c(C(F)F)nc4ccccc43)n2)CC1)c1ccc(F)c(F)c1Nc1ccc(I)cc1F | Active | Active | Dose-dependent effect | Dose-dependent effect | inhibition [11]: Active; inhibition [12]: Active; inhibition [13]: Active; inhibition [14]: Active

The remaining lines, values behind:

SMILES | inhibition [2] | inhibition [3] | inhibition [1] | inhibition [4] | inhibition [5] | inhibition [6] | also measured
O=C(NOCCOCCOCCOCCN1CCN(c2nc(N3CCOCC3)nc(-n3c(C(F)F)nc4ccccc43)n2)CC1)c1ccc(F)c(F)c1Nc1ccc(I)cc1F | Active | Active | Active | Active | Dose-dependent effect | Dose-dependent effect | IC50 [7]: 0.015 nM; IC50 [8]: 191 nM; inhibition in vivo at 375 mg/kg [9]: 95%; inhibition in vivo at 375 mg/kg [10]: 67%
CNCCONC(=O)c1ccc(F)c(F)c1Nc1ccc(I)cc1F |  |  |  |  |  |  | IC50 [15]: 20 nM
O=C(NOC[C@H](O)CO)c1ccc(F)c(F)c1Nc1ccc(I)cc1F |  |  |  |  | Dose-dependent effect | Dose-dependent effect | Activity [16]: Active
O=C(NOCCNCCCCS(=O)(=O)N1CCN(c2nc(N3CCOCC3)nc(-n3c(C(F)F)nc4ccccc43)n2)CC1)c1ccc(F)c(F)c1Nc1ccc(I)cc1F | Active | Active |  |  | Dose-dependent effect | Dose-dependent effect | IC50 [8]: 285 nM
FC(F)c1nc2ccccc2n1-c1nc(N2CCOCC2)nc(N2CCOCC2)n1 |  |  |  |  | Dose-dependent effect | Dose-dependent effect | Activity [17]: Active
